≈ marks a conversion by molar mass, not a printed value. *1 amine or outer side, *2 acyl side, *3 side chain or, on linkers, in order; H or OH if unused. Where a SMILES comes first, the peptide text is derived from it. The star is where a group is joined. X1 = c1ccc(CN(Cc2ccccc2)Cc2cccc(N*)c2)cc1; X2 = c1ccc(CN(Cc2ccccn2)Cc2cccc(N*)n2)nc1; Glutaryl = O=C(CCCC(=O)[*:2])[*:1]; OBn = c1ccc(CO*)cc1
Columns and labels:
Klebsiella aerogenes [1] = assay: Drug uptake in multidrug-resistant Enterobacter aerogenes EA289 overexpressing AcrAB-tolC at 123 uM after 15 to 60 mins by DUV microspectrofluorimetric analysis; format: ADME, organism-based; details: in vivo
Escherichia coli [2] = assay: Antibacterial activity against wild type Escherichia coli AG100 assessed as growth inhibition after 18 hrs by two-fold serial dilution method; format: functional; details: AG100, 18 h
How it was run: (§1)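 Strains were routinely grown at 37 °C in LB broth or on LB agar, with kanamycin 50 μg·mL–1 added for AG100A and EA298 (EA298 is the tolC derivative of clinical MDR isolate EA289). MICs were read in Mueller Hinton broth with 2-fold serial dilutions, using an inoculum of 2 × 10^5 cfu per 200 μL, scored after 18 h at 37 °C. Ciprofloxacin and fleroxacin served as reference antibiotics.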

Klebsiella aerogenes [3] = assay: Antibacterial activity against multidrug-resistant Enterobacter aerogenes EA289 overexpressing AcrAB-tolC assessed as growth inhibition after 18 hrs by two-fold serial dilution method; format: functional; details: EA289, 18 h
How it was run: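 Inoculum 2 × 10^5 cfu in Mueller Hinton broth with 2-fold serial compound dilutions. MIC was scored after 18 h at 37 °C. Ciprofloxacin and fleroxacin served as internal reference antibiotics. Strains were routinely grown at 37 °C in LB.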

Klebsiella aerogenes [4] = assay: Antibacterial activity against tolC-deficient Enterobacter aerogenes EA298 assessed as growth inhibition after 18 hrs by two-fold serial dilution method; format: functional; details: EA298, 18 h; how it was run: as §1
Escherichia coli [5] = assay: Antibacterial activity against acrAB-deficient Escherichia coli AG100A assessed as growth inhibition after 18 hrs by two-fold serial dilution method; format: functional; how it was run: as §1

| Structure (SMILES) | Drug uptake (Klebsiella aerogenes [1]) | MIC (Escherichia coli [2]) [µM] | MIC (Klebsiella aerogenes [3]) [µM] | MIC (Klebsiella aerogenes [4]) [µM] | MIC (Escherichia coli [5]) [µM] |
| --- | --- | --- | --- | --- | --- |
| CN(C)c1cccc2c(S(=O)(=O)NCCCC[C@@H](NC(=O)CCCC(=O)Nc3cccc(CN(Cc4ccccc4)Cc4ccccc4)c3)C(=O)N[C@@H](CCCNC(=N)N)C(=O)N[C@@H](Cc3c[nH]c4ccccc34)C(=O)N[C@@H](CCCNC(=N)N)C(=O)N[C@@H](Cc3c[nH]c4ccccc34)C(=O)OCc3ccccc3)cccc12 | Active |  |  |  |  |
| CC(=O)N[C@@H](CCCNC(=N)N)C(=O)N[C@@H](Cc1c[nH]c2ccccc12)C(=O)N[C@@H](CCCNC(=N)N)C(=O)N[C@@H](Cc1c[nH]c2ccccc12)C(=O)OCc1ccccc1 (Ac-RWRW-OBn) |  | 64 (≈ 53.4 µg/mL) | > 128 | 64 (≈ 53.4 µg/mL) | 16 (≈ 13.4 µg/mL) |
| N=C(N)NCCC[C@H](NC(=O)CCCC(=O)Nc1cccc(CN(Cc2ccccc2)Cc2ccccc2)c1)C(=O)N[C@@H](Cc1c[nH]c2ccccc12)C(=O)N[C@@H](CCCNC(=N)N)C(=O)N[C@@H](Cc1c[nH]c2ccccc12)C(=O)OCc1ccccc1 ({X1-Glutaryl}-RWRW-OBn) |  | 64 (≈ 76.3 µg/mL) | 64 (≈ 76.3 µg/mL) | 64 (≈ 76.3 µg/mL) | 64 (≈ 76.3 µg/mL) |
| N=C(N)NCCC[C@H](NC(=O)CCCC(=O)Nc1cccc(CN(Cc2ccccn2)Cc2ccccn2)n1)C(=O)N[C@@H](Cc1c[nH]c2ccccc12)C(=O)N[C@@H](CCCNC(=N)N)C(=O)N[C@@H](Cc1c[nH]c2ccccc12)C(=O)OCc1ccccc1 ({X2-Glutaryl}-RWRW-OBn) |  | 32 (≈ 38.2 µg/mL) | 16 (≈ 19.1 µg/mL) | 8 (≈ 9.56 µg/mL) | 8 (≈ 9.56 µg/mL) |
| N=C(N)NCCC[C@H](NC(=O)CCCC(=O)Nc1cccc(CN(Cc2ccccn2)Cc2ccccn2)n1)C(=O)N[C@@H](Cc1c[nH]c2ccccc12)C(=O)N[C@@H](CCCNC(=N)N)C(=O)N[C@@H](Cc1c[nH]c2ccccc12)C(=O)N[C@@H](CCCNC(=N)N)C(=O)N[C@@H](Cc1c[nH]c2ccccc12)C(=O)OCc1ccccc1 ({X2-Glutaryl}-RWRWRW-OBn) |  | 8 (≈ 12.3 µg/mL) | 16 (≈ 24.6 µg/mL) | 8 (≈ 12.3 µg/mL) | 8 (≈ 12.3 µg/mL) |
| N=C(N)NCCC[C@H](NC(=O)[C@H](Cc1c[nH]c2ccccc12)NC(=O)CCCC(=O)Nc1cccc(CN(Cc2ccccn2)Cc2ccccn2)n1)C(=O)N[C@@H](Cc1c[nH]c2ccccc12)C(=O)N[C@@H](CCCNC(=N)N)C(=O)OCc1ccccc1 ({X2-Glutaryl}-WRWR-OBn) |  | 16 (≈ 19.1 µg/mL) | 8 (≈ 9.56 µg/mL) | 4 (≈ 4.78 µg/mL) | 8 (≈ 9.56 µg/mL) |
| N=C(N)NCCC[C@H](NC(=O)[C@H](Cc1c[nH]c2ccccc12)NC(=O)CCCC(=O)Nc1cccc(CN(Cc2ccccn2)Cc2ccccn2)n1)C(=O)N[C@@H](Cc1c[nH]c2ccccc12)C(=O)N[C@@H](CCCNC(=N)N)C(=O)N[C@@H](Cc1c[nH]c2ccccc12)C(=O)N[C@@H](CCCNC(=N)N)C(=O)OCc1ccccc1 ({X2-Glutaryl}-WRWRWR-OBn) |  | 8 (≈ 12.3 µg/mL) | 16 (≈ 24.6 µg/mL) | 8 (≈ 12.3 µg/mL) | 8 (≈ 12.3 µg/mL) |
| CCCCC[C@H](CC(=O)NO)C(=O)N[C@H](C(=O)N1CCC[C@H]1CO)C(C)C [ACTINONIN] |  | > 128 | > 128 | 32 (≈ 12.3 µg/mL) | 2 (≈ 0.771 µg/mL) |
| O=C(O)c1cn(C2CC2)c2cc(N3CCNCC3)c(F)cc2c1=O [CIPROFLOXACIN] |  | 0.125 (≈ 0.0414 µg/mL) | 64 (≈ 21.2 µg/mL) | 8 (≈ 2.65 µg/mL) | 0.03 (≈ 0.00994 µg/mL) |
| CN1CCN(c2c(F)cc3c(=O)c(C(=O)O)cn(CCF)c3c2F)CC1 [FLEROXACIN] |  | 0.5 (≈ 0.185 µg/mL) | > 128 | 16 (≈ 5.91 µg/mL) | 0.125 (≈ 0.0462 µg/mL) |

From ChEMBL document CHEMBL2384943, “New Peptide-based antimicrobials for tackling drug resistance in bacteria: single-cell fluorescence imaging” (ACS Med Chem Lett, 2013)
